Laboratory results from ChEMBL document CHEMBL1151810, “Bioassay-guided isolation of xanthones and polycyclic prenylated acylphloroglucinols from Garcinia oblongifolia” (J Nat Prod, 2009).
Active and inactive are the calls of the source. No cut-off for these calls is given here.

Columns and labels:
HeLa C3 [1] = assay: Induction of apoptosis in human HeLaC3 cells assessed as reduction of yellow fluorescent protein/cyan fluorescent protein emission ratio below 3 at 20 uM after 72 hrs using fluorescent plate reader; format: functional, cell-based
Outline: (§1)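 HeLa-C3 cells express a caspase-3-cleavable CFP/YFP biosensor and are grown in MEM with 10% FBS and penicillin/streptomycin at 37 °C, 5% CO2. Seed 7500 cells per well and incubate 12-16 h. Take a 0 h read (ex 440 nm; em 486 nm CFP, 535 nm YFP), then replace the medium with compound-containing medium; include cell-free background wells. Read repeatedly up to 72 h. A YFP/CFP ratio below 3 scores as apoptotic. Triplicate wells, three experiments; 0.1% DMSO negative control.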

HeLa C3 [2] = assay: Induction of apoptosis in human HeLaC3 cells assessed as reduction of yellow fluorescent protein/cyan fluorescent protein emission ratio below 3 at 20 uM after 48 hrs using fluorescent plate reader; format: functional, cell-based; outline: as §1
HeLa C3 [3] = assay: Induction of apoptosis in human HeLaC3 cells assessed as reduction of yellow fluorescent protein/cyan fluorescent protein emission ratio below 3 at 20 uM after 24 hrs using fluorescent plate reader; format: functional, cell-based; outline: as §1
HeLa C3 [4] = assay: Induction of apoptosis in human HeLaC3 cells assessed as shrinkage and detached morphology at 20 uM after 72 hrs; format: functional, cell-based
HeLa C3 [5] = assay: Induction of apoptosis in human HeLaC3 cells assessed as shrinkage and detached morphology at 20 uM after 48 hrs; format: functional, cell-based
HeLa C3 [6] = assay: Induction of apoptosis in human HeLaC3 cells assessed as shrinkage and detached morphology at 20 uM after 24 hrs; format: functional, cell-based
HeLa C3 [7] = assay: Induction of apoptosis in human HeLaC3 cells assessed as reduction of yellow fluorescent protein/cyan fluorescent protein emission ratio below 3 at 500 nM after 72 hrs using fluorescent plate reader
HeLa C3 [8] = assay: Induction of apoptosis in human HeLaC3 cells assessed as shrinkage and detached morphology at 500 nM after 24 hrs
HeLa C3 [9] = assay: Induction of apoptosis in human HeLaC3 cells assessed as shrinkage and detached morphology at 500 nM after 72 hrs
HeLa C3 [10] = assay: Induction of apoptosis in human HeLaC3 cells assessed as shrinkage and detached morphology at 500 nM after 48 hrs
HeLa C3 [11] = assay: Induction of apoptosis in human HeLaC3 cells assessed as reduction of yellow fluorescent protein/cyan fluorescent protein emission ratio below 3 at 500 nM after 48 hrs using fluorescent plate reader
HeLa C3 [12] = assay: Induction of apoptosis in human HeLaC3 cells assessed as reduction of yellow fluorescent protein/cyan fluorescent protein emission ratio below 3 at 500 nM after 24 hrs using fluorescent plate reader

Row | SMILES | Activity (HeLa C3 [1]) | Activity (HeLa C3 [2]) | Activity (HeLa C3 [3]) | further results
1 | CC(C)=CCC/C(C)=C/C[C@H]1C[C@@]2(CC=C(C)C)C(=O)c3c(oc4cc(O)c(O)cc4c3=O)[C@](CC=C(C)C)(C2=O)C1(C)C | Active | Active | inactive | –
2 | CC1(C)C=Cc2cc3c(=O)c4c(O)cc(O)cc4oc3c(O)c2O1 | Active | inactive | inactive | –
3 | CC(C)=CCC/C(C)=C/C[C@@H]1C[C@@]2(CC=C(C)C)C(=O)c3c(oc4cc(O)c(O)cc4c3=O)[C@](CC=C(C)C)(C2=O)C1(C)C | Active | Active | inactive | –
4 | CC(C)=CCC/C(C)=C/C[C@H]1C[C@]2(C/C=C(\C)CCC=C(C)C)C(=O)[C@@](CC=C(C)C)(C(=O)C(C(=O)c3ccc(O)c(O)c3)=C2O)C1(C)C | Active | inactive | inactive | –
5 | CC(C)=CCC/C(C)=C/C[C@@H]1C[C@]2(CC=C(C)C)C(=O)[C@@](CC=C(C)C)(C(=O)C(C(=O)c3ccc(O)c(O)c3)=C2O)[C@@]1(C)CCC=C(C)C | Active | Active | Active | Activity (HeLa C3 [4]): Active; Activity (HeLa C3 [5]): Active; Activity (HeLa C3 [6]): Active
6 | CC(=O)O[C@H]1C(=O)[C@@]2(C)[C@H]([C@H](OC(=O)c3ccccc3)[C@]3(O)C[C@H](OC(=O)[C@H](O)[C@@H](NC(=O)c4ccccc4)c4ccccc4)C(C)=C1C3(C)C)[C@]1(OC(C)=O)CO[C@@H]1C[C@@H]2O | – | – | – | Activity (HeLa C3 [7]): Active; Activity (HeLa C3 [8]): Active; Activity (HeLa C3 [9]): Active; Activity (HeLa C3 [10]): Active; Activity (HeLa C3 [11]): Active; Activity (HeLa C3 [12]): inactive
7 | COc1cc(O)c2c(=O)c3ccc(O)c(O)c3oc2c1CCC(C)(C)O | Active | inactive | inactive | –
8 | CC(C)=CCC/C(C)=C/C[C@@H]1C[C@]2(CC=C(C)C)C(=O)[C@@](CC=C(C)C)(C(=O)C(C(=O)c3ccc(O)c(O)c3)=C2O)C1(C)C | Active | Active | inactive | –
9 | COc1cc(O)c2c(=O)c3c(CC=C(C)C)cc(O)c(O)c3oc2c1C/C=C(\C)CCC=C(C)C | Active | Active | inactive | –
